HIV Env fusion: inhibitors of HIV-1 Env-driven cell-cell fusion, primary screen, HeLa-JRFL effector, CEM21 target cells, luciferase | inhibition, % at 12.3 µM | 360,000 compounds, 1.1% hits | AID 651610, 2012;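 active means mean replicate inhibition score of at least 50 and every replicate individually at or above 50; inconclusive means only one of the two criteria met; inactive means mean below 50 and not all replicates reaching 50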;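 further: 0% = plate neutral controls and 100% = maraviroc near 300 nM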
PAX8 inh HTS: inhibitors of PAX8-driven TPO luciferase reporter, primary screen, RMG-I cells, single concentration | SteadyGlo, 24 h | inhibition, % at 12.6 µM | 360,000 compounds, 1.2% hits | AID 652154, 2013;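 active means mean replicate inhibition at least 60% with every replicate also reaching 60%; inconclusive means only one of the two criteria is met; inactive means mean below 60% and not all replicates reaching 60%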;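 further: luciferase light reporting Pax8 driven TPO promoter activity; plate controls were median of neutral control wells for no effect and mitoxantrone controls for full effect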
N-glyco inh: increase of ERlucT glycosylation luciferase signal, primary screen, N-linked glycosylation inhibitor project, D54 ERlucT cells, luminescence, set 2 | D54 ERlucT glycosylation luciferase reporter, 24 h; percent of 100 nM tunicamycin response | 360,000 compounds, 0.23% hits | reporter increase, % at 12.5 µM;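 active means mean luciferase reporter signal, scaled so untreated is 0 and the glycosylation-blocking control 100, at or above a set limit in every replicate; inconclusive means mean reaches the limit but not every replicate does; inactive means mean below the limit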;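 further: luciferase carries N-glycosylation sites so blocking glycosylation raises the light; 0% = median of neutral control wells and 100% = median of 100 nM tunicamycin wells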
AF4-AF9 inh: inhibitors of AF4 peptide binding to AF9, primary screen, biochemical, AlphaScreen, biotin-AF4 peptide, FLAG-AF9, single point. inhibition, % at 10 µM. 350,000 compounds, 0.47% hits;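 active means every replicate reaching a set inhibition limit, whatever the replicate mean, cut at about 25% in these data; inconclusive means mean inhibition reaches that limit but some replicates miss it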;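 further: 0% = plate neutral control median and 100% = total signal loss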
Target sequence (P42568 whole entry, looked up): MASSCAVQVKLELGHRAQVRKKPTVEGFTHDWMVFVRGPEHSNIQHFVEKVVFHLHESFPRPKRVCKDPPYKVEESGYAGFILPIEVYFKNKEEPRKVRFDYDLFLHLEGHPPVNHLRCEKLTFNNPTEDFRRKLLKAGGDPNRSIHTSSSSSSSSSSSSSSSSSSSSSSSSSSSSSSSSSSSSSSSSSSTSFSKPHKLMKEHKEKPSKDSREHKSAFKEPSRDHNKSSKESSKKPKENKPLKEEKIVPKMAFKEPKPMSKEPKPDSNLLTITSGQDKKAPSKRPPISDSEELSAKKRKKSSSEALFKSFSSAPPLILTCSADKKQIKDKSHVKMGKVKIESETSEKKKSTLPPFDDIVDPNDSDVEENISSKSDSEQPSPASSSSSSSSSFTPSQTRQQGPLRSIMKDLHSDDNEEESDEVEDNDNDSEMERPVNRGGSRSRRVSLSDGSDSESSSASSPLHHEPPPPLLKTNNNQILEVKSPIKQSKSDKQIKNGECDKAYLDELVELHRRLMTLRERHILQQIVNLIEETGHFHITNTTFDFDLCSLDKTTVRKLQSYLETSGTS
FN deposit inh: inhibitors of fibronectin matrix deposition, primary screen, AH1F cells, Alexa488-fibronectin fluorescence, plate reader | AH1F fibroblasts, overnight | inhibition, % at 12.6 µM | 350,000 compounds, 0.086% hits;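 active means mean inhibition across replicates of 30% or more, regardless of how many single replicates reach that level; inconclusive means mean under 30% yet at least half of replicates reach 30%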;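 further: positive control wells lacked labelled fibronectin entirely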
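Measured by – fluorescence 485/525 nm · System – AH1F fibroblast monolayer, labelled fibronectin deposition · Amount – 10000 cells per well · Buffer or medium – serum-reduced DMEM (2% serum) · Doses – single dose, pinned · Also added – fluorescent fibronectin at 24 nM final · Schedule – 1 h cell attachment, overnight exposure to compound and label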
EWS-Fli inh: EWS/Fli-driven NR0B1 reporter inhibitors, primary screen, A673 cells, NR0B1 luciferase, luminescence, MLPCN library; viability-normalised; inhibition, % at 12.6 µM; 350,000 compounds, 0.67% hits;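 active means mean inhibition of at least 50% after viability correction, with every replicate also passing that limit; inconclusive means mean reaches 50% but only one of two replicates passes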;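 further: firefly luciferase signal divided by Alamar Blue viability fluorescence both relative to DMSO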
Numbers without * were called inactive; i = inactive; ? = inconclusive; / = no result given; ! = not confirmed by another sample; [ ] = dose if it differs, or a comment. Hits are enriched below; roughly 2.5% of the tested compounds scored in any of these assays.

SMILES | HIV Env fusion | PAX8 inh HTS | N-glyco inh | AF4-AF9 inh | FN deposit inh | EWS-Fli inh
CCCCc1c(-c2ccccc2OC)ncn1Cc1ccc(OC)cc1 | 61* | -3 | / | 10 | -6 | 11
COc1ccc(-c2cnc3c(c2)C(=O)N([C@H](C)CO)C[C@@H](C)[C@@H](CN(C)C(=O)C2CCC2)O3)cc1 | -12[16.7 µM] | / | / | -2 | / | -9
Fc1ccc(/C=N/NC(=S)Nc2ccc(Cl)cc2Cl)cc1 | -14 | -1 | 11 | 1 | -14 | 53*
COc1ccc(CN(C)C[C@H]2OCCCC[C@@H](C)Oc3ccc(NC(=O)Nc4ccc(C(F)(F)F)cc4)cc3C(=O)N([C@@H](C)CO)C[C@@H]2C)cc1 | 43[16.7 µM] | 30 | / | 15 | / | 66*
CC(C)NC(=O)[C@@]1(Cc2ccccc2I)c2ccccc2C(=O)N(Cc2ccccc2C(F)(F)F)[C@H]1c1ccc(CO)cc1 | 0[16.7 µM] | 57 | / | 1 | / | 4
O=C1[C@H]2[C@@H](c3ccc(F)cc3)N3C(=O)N(c4cccc(Cl)c4)C(=O)[C@@]3(Cc3ccccc3)[C@H]2C(=O)N1C1CCCCC1 | 14 | 4 | 72* | 0 | -6 | 13
COCC(=O)Nc1ccc2c(c1)OC[C@H](C)N(C(=O)c1ccccc1)C[C@H](C)[C@@H](OC)CN(C)C2=O | / | / | / | 1 | 17 | 0
COc1cccc(NC(=O)N2C[C@@H](O)COC[C@@H]3O[C@H](CC(=O)NC4CCCC4)CC[C@H]32)c1 | / | -14 | / | -1 | -4 | -11
COc1ccc2ncn(-c3ccccc3)c2c1 | 68* | / | -9 | / | 9 | /
COC(=O)C1=C(C)N(Cc2cccc(C(F)(F)F)c2)C(=NCc2ccc(C(F)(F)F)cc2)NC1c1ccc(Cl)cc1 (stereo not given) | ? | 12 | / | 3 | -9 | 41
CCN=C1NN=C(c2cc(C)n(Cc3ccco3)c2C)CS1 | 1 | / | -14 | 8 | 0 | 64*
COc1ccc(OC)c(NC(=O)C2(C)CCN2CCOc2ccccc2)c1 (stereo not given) | 66* | 21 | -2 | 3 | 10 | 22
C[C@@H]1CN([C@H](C)CO)C(=O)c2c(c3ccccc3n2C)-c2ccccc2CO[C@H]1CN(C)C(=O)Nc1cccc(C(F)(F)F)c1 | / | 79* | / | 0 | 9 | 8
CC(C)NC(=O)Nc1ccc2c(c1)C(=O)N([C@@H](C)CO)C[C@H](C)[C@@H](CN(C)S(C)(=O)=O)OCCCC[C@@H](C)O2 | -9[16.7 µM] | -11 | / | -10 | -4 | -3
CCOc1ccc(-c2nnc(SCC(=O)N3CCNC3=O)o2)cc1 | -51 | -132 | -13 | 28* | -2 | -17
Nc1nc2c(nnn2C2CC(O)C(CO)O2)c(=O)[nH]1 (stereo not given) | 15 | 83* | 0 | -2 | -1 | -13
Cc1ccc(Nc2nc(N/N=C/c3c[nH]c4ccccc34)nc(N3CCOCC3)n2)cc1 | 9 | 24 | -7 | 12 | 30 | 8
Cc1cccc(NC(=O)Nc2ccc(S(=O)(=O)Nc3onc(C)c3C)cc2)c1 | / | -87 | 0 | 0 | 37* | -65
CC(NCCCOc1cccc2ccccc12)c1ccccc1 (stereo not given) | 75* | 7 | -6 | 7 | 6 | 32
CC(OC(=O)c1ccc(S(C)(=O)=O)c([N+](=O)[O-])c1)C(=O)NC1C2CC3CC(C2)CC1C3 (stereo not given) | -57 | 106* | -13 | -4 | / | 50
FC(F)(F)c1ccc(-c2nc3ccccc3s2)cc1 | -168 | -50 | -5 | 2 | -3 | -66
C[C@@H]1CN([C@H](C)CO)C(=O)c2cc(NC(=O)c3ccccc3)ccc2O[C@@H](C)CCCCO[C@H]1CN(C)Cc1ccc(Cl)c(Cl)c1 | / | / | / | / | 6 | /
CCOC(=O)c1ccc(NC(=O)CCc2nc(-c3ccc(Cl)cc3)no2)cc1 | 59* | / | -4 | / | -38 | /
O=C(C1CCN(S(=O)(=O)c2cccnc2)CC1)N1CCN(c2ccccc2Cl)CC1 | / | / | -2 | / | / | /
C[C@@H]1CN([C@H](C)CO)C(=O)c2cc(C#Cc3cccnc3)cnc2O[C@H]1CN(C)S(=O)(=O)c1ccccc1F | / | 1 | / | -3 | -4 | -9
SMILES | HIV Env fusion | PAX8 inh HTS | N-glyco inh | AF4-AF9 inh | FN deposit inh | EWS-Fli inh
COc1ccc(CN(C)C[C@H]2Oc3ccc(NC(=O)NC(C)C)cc3CC(=O)N([C@H](C)CO)C[C@H]2C)cc1 | / | -3 | / | -3 | / | /
C/C=C/c1ccc2c(c1)O[C@H](CN(C)C(=O)CN1CCOCC1)[C@@H](C)CN([C@@H](C)CO)S2(=O)=O | -14[16.7 µM] | / | / | 1 | / | -2
C[C@@H]1CCCCO[C@@H](CN(C)C(=O)c2ccccc2)[C@H](C)CN([C@@H](C)CO)C(=O)c2cc(NC(=O)CCCN(C)C)ccc2O1 | 11[16.7 µM] | -2 | / | -5 | -3 | 2
COc1ccc(C(=O)Oc2cc3c4c(c2)C(C)=CC(C)(C)N4C(=O)C3=O)cc1OC | 10 | -1 | 1 | / | 4 | /
COc1ccc(COc2cc(-c3cccc(OC)c3)nc3ccc(NC(=O)c4ccc(Cl)cc4)cc23)cc1 | -67 | 24 | -3 | -1 | 16 | 57*
Cc1cc2[nH]c3c4ccccc4nc(C)c3c2cc1C | -180 | 86* | -21 | 7 | 0 | 61*
COc1cc2c(cc1OC)C(c1ccccc1)N(C(=O)c1ccccc1F)CC2 (stereo not given) | 6 | -2 | 37* | -3 | 3 | 3
COc1ccc(OC)c2sc(N(CCCN(C)C)C(=O)CCS(=O)(=O)c3ccccc3)nc12 | 27 | 108* | -12 | 4 | / | 43
CC(C)NC(=O)N1CC2(C1)[C@@H](c1ccccc1)[C@@H](CO)N2C(=O)c1ccccn1 | / | -11 | / | -2 | / | 5
CC(=O)N(C)C[C@@H]1Oc2cc(C#CCC(C)C)ccc2S(=O)(=O)N([C@H](C)CO)C[C@@H]1C | -5[16.7 µM] | / | / | 1 | -3 | 3
C[C@@H]1CN([C@H](C)CO)C(=O)c2cc(NS(=O)(=O)c3ccc(F)cc3)ccc2O[C@@H](C)CCCCO[C@H]1CN(C)Cc1ccc(C(F)(F)F)cc1 | 7[16.7 µM] | 114* | / | 0 | 15 | 65*
COc1ccccc1S(=O)(=O)N1CC[C@@H]2[C@@H](CO)Nc3ccc(-c4ccc(F)cc4)cc3[C@@H]21 | / | 71* | / | 3 | -3 | 44
Cc1oc(-c2ccccc2F)nc1CS(=O)(=O)CC(=O)N1CCN(c2ccccc2)CC1 | 60* | 30 | 2 | -5 | -4 | 11
Cc1ccc(S(=O)(=O)Nc2cccc3c2O[C@H](CN(C)Cc2ccc(C(=O)O)cc2)[C@H](C)CN([C@H](C)CO)C3=O)cc1 | 8[16.7 µM] | / | / | 27* | / | -6
C#CCOCCOCCOCCNc1nc(N2CCN(C(=O)[C@H](CCCCN)n3cc([C@@H](N)CO)nn3)CC2)nc(N2CCN(C(=O)[C@H](CCCCN)n3cc([C@@H](N)CC(C)C)nn3)CC2)n1 | 10 | -1 | 0 | 29* | 2 | -9
COc1ccc(/C=N/Nc2cc(OC)ncn2)cc1 | -55 | -70 | -17 | 3 | -1 | 5
O=C(C[C@@H]1C[C@@H]2c3cc(NC(=O)Nc4ccccc4)ccc3O[C@@H]2[C@@H](CO)O1)NCC1CC1 | / | / | / | -2 | 0 | 2

From PubChem BioAssay
